# From ChEMBL document CHEMBL1132142, “Extension of the polyanionic cosalane pharmacophore as a strategy for increasing anti-HIV potency” (J Med Chem, 1999)
# Assays:
# [1] = biological target: T-cell surface glycoprotein CD4 (Homo sapiens) (UniProt P01730); assay: Compound was tested for binding of the mAb (leu3a) to the CD4 receptor at 3.7 uM
# In short: (§1)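 The assay measured Leu3a monoclonal antibody binding to cell-surface CD4 at each listed concentration. Read-out was % positive cells and % inhibition relative to controls, including an isotype mAb.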
# [2] = biological target: C-X-C chemokine receptor type 4 (Homo sapiens) (UniProt P61073); assay: Compound was tested for binding of the mAb (12G5) to the Chemokine receptor type 4 at 0.65 uM
# [3] = biological target: C-X-C chemokine receptor type 4 (Homo sapiens) (UniProt P61073); assay: Compound was tested for binding of the mAb (12G5) to the CChemokine receptor type 4 at 0.73 uM
# [4] = biological target: T-cell surface glycoprotein CD4 (Homo sapiens) (UniProt P01730); assay: Compound was tested for binding of the mAb (leu3a) to the CD4 receptor at 0.65 uM; in short: as §1
# [5] = biological target: C-X-C chemokine receptor type 4 (Homo sapiens) (UniProt P61073); assay: Compound was tested for binding of the mAb (12G5) to the Chemokine receptor type 4 at 81 uM
# [6] = biological target: T-cell surface glycoprotein CD4 (Homo sapiens) (UniProt P01730); assay: Compound was tested for binding of the mAb (leu3a) to the CD4 receptor at 16 uM; in short: as §1
# [7] = biological target: C-X-C chemokine receptor type 4 (Homo sapiens) (UniProt P61073); assay: Compound was tested for binding of the mAb (12G5) to the CXCR4 receptor at 92 uM
# [8] = biological target: C-X-C chemokine receptor type 4 (Homo sapiens) (UniProt P61073); assay: Compound was tested for binding of the mAb (12G5) to the Chemokine receptor type 4 at 16 uM
# [9] = biological target: T-cell surface glycoprotein CD4 (Homo sapiens) (UniProt P01730); assay: Compound was tested for binding of the mAb (leu3a) to the CD4 receptor at 0.13 uM; in short: as §1
# [10] = biological target: T-cell surface glycoprotein CD4 (Homo sapiens) (UniProt P01730); assay: Compound was tested for binding of the mAb (leu3a) to the CD4 receptor at 0.73 uM; in short: as §1
# [11] = biological target: T-cell surface glycoprotein CD4 (Homo sapiens) (UniProt P01730); assay: Compound was tested for binding of the mAb (leu3a) to the CD4 receptor at 92 uM; in short: as §1
# [12] = biological target: C-X-C chemokine receptor type 4 (Homo sapiens) (UniProt P61073); assay: Compound was tested for binding of the mAb (12G5) to the Chemokine receptor type 4 at 18 uM
# [13] = biological target: C-X-C chemokine receptor type 4 (Homo sapiens) (UniProt P61073); assay: Compound was tested for binding of the mAb (12G5) to the Chemokine receptor type 4 at 3.7 uM
# [14] = biological target: T-cell surface glycoprotein CD4 (Homo sapiens) (UniProt P01730); assay: Compound was tested for binding of the mAb (leu3a) to the CD4 receptor at 18 uM; in short: as §1
# [15] = biological target: T-cell surface glycoprotein CD4 (Homo sapiens) (UniProt P01730); assay: Compound was tested for binding of the mAb (leu3a) to the CD4 receptor at 0.15 uM; in short: as §1
# [16] = biological target: C-X-C chemokine receptor type 4 (Homo sapiens) (UniProt P61073); assay: Compound was tested for binding of the mAb (12G5) to the Chemokine receptor type 4 at 0.73 uM
# [17] = biological target: T-cell surface glycoprotein CD4 (Homo sapiens) (UniProt P01730); assay: Compound was tested for binding of the mAb (leu3a) to the CD4 receptor at 3.2 uM; in short: as §1
# [18] = biological target: C-X-C chemokine receptor type 4 (Homo sapiens) (UniProt P61073); assay: Compound was tested for binding of the mAb (12G5) to the Chemokine receptor type 4 at 0.13 uM
# [19] = biological target: C-X-C chemokine receptor type 4 (Homo sapiens) (UniProt P61073); assay: Compound was tested for binding of the mAb (12G5) to the Chemokine receptor type 4 at 3.2 uM
# [20] = biological target: C-X-C chemokine receptor type 4 (Homo sapiens) (UniProt P61073); assay: Compound was tested for binding of the mAb (12G5) to the Chemokine receptor type 4 at 0.15 uM
# [21] = biological target: T-cell surface glycoprotein CD4 (Homo sapiens) (UniProt P01730); assay: Compound was tested for binding of the mAb (leu3a) to the CD4 receptor at 81 uM; in short: as §1
# [22] = biological target: C-X-C chemokine receptor type 4 (Homo sapiens) (UniProt P61073); assay: Compound was tested for binding of the mAb (12G5) to the Chemokine receptor type 4at 3.2 uM
# [23] = biological target: C-X-C chemokine receptor type 4 (Homo sapiens) (UniProt P61073); assay: Compound was tested for binding of the mAb (12G5) to the CXCR4 receptor at 18 uM
# [24] = system: MT4; assay: Compound was tested for binding of the mAb (NEA9305) to the V3 loo[p of gp120, expressed on HIV-1 infected MT-4 cells at 16 uM; format: functional, Homo sapiens
# In short: (§2)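 Binding of mAb NEA9305 to the gp120 V3 loop expressed on HIV-1-infected MT-4 cells was measured at each listed concentration. Results were given as % positive cells and % inhibition, with an isotype mAb control.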
# [25] = system: CD4+ve Th; assay: Compound was tested for binding of the gp120 (strain IIIb)to the CD4+ T-cell lines at 3.2 uM; format: functional
# In short: (§3)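 Recombinant gp120 (strain IIIB) binding to MT-4 (CD4+ T-cell) cells was measured at each listed concentration. Read-out was % positive cells and % inhibition, alongside an isotype mAb control.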
# [26] = system: MT4; assay: Compound was tested for binding of the mAb (NEA9305) to the V3 loo[p of gp120, expressed ion HIV-1 infected MT-4 cells at 3.2 uM; format: functional, Homo sapiens; in short: as §2
# [27] = system: MT4; assay: The compound was evaluated for inhibition of cytopathic effect of HIV-2ROD in MT-4 cells; format: functional, cell-based, Homo sapiens; conditions: mt4
# [28] = system: CEM-SS; assay: The compound was evaluated for inhibition of cytopathic effect of HIV-1 RF in CEM-SS cells; format: functional, cell-based, Homo sapiens
# In short: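 XTT-based microtiter cytoprotection assay measuring protection from HIV-1-induced cytopathic effect, read as percent of the uninfected drug-free control. EC50 is the concentration giving 50% protection in infected cultures. Results were confirmed by cell-free supernatant reverse transcriptase and p24 levels. Each plate was run in triplicate, and the EC50 values from two sister plates were averaged.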
# [29] = system: MT4; assay: Compound was tested for binding of the mAb (NEA9305) to the V3 loo[p of gp120, expressed on HIV-1 infected MT-4 cells at 81 uM; format: functional, Homo sapiens; in short: as §2
# [30] = system: MT4; assay: Compound was tested for binding of the mAb (NEA9305) to the V3 loo[p of gp120, expressed on HIV-1 infected MT-4 cells at 0.65 uM; format: functional, Homo sapiens; in short: as §2
# [31] = system: MT4; assay: The compound was evaluated for cytotoxicity in MT-4 cells; format: functional, Homo sapiens
# In short: (§4)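 Uninfected cells (CEM-SS or MT-4, per line) were incubated with the drug in a microtiter XTT assay. Viability was expressed as percent of the uninfected drug-free control. CC50 is the concentration causing 50% cell death. Triplicates were run per plate on two sister plates, and the two plate values were averaged.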
# [32] = system: CD4+ve Th; assay: Compound was tested for binding of the gp120 (strain IIIb)to the CD4+ T-cell lines at 0.65 uM; format: functional; in short: as §3
# [33] = system: CD4+ve Th; assay: Compound was tested for binding of the gp120 (strain IIIb)to the CD4+ T-cell lines at 81 uM; format: functional; in short: as §3
# [34] = system: CD4+ve Th; assay: Compound was tested for binding of the gp120 (strain IIIb)to the CD4+ T-cell lines at 16 uM; format: functional; in short: as §3
# [35] = system: CEM-SS; assay: The compound was evaluated for cytotoxicity in CEM-SS cells; format: functional, Homo sapiens; in short: as §4
# [36] = system: MT4; assay: The compound was evaluated for inhibition of cytopathic effect of HIV-1 IIIB in MT-4 cells; format: functional, cell-based, Homo sapiens
# [37] = system: CD4+ve Th; assay: Compound was tested for binding of the gp120 (strain IIIb)to the CD4+ T-cell lines at 18 uM; format: functional; in short: as §3
# [38] = system: MT4; assay: (§5) Compound was tested for binding of the mAb (NEA9305) to the V3 loo[p of gp120, expressed on HIV-1 infected MT-4 cells at 92 uM; format: functional; conditions: Homo sapiens; in short: as §2
# [39] = system: CD4+ve Th; assay: Compound was tested for binding of the gp120 (strain IIIb)to the CD4+ T-cell lines at 3.7 uM; format: functional; in short: as §3
# [40] = system: MT4; assay: (§6) Compound was tested for binding of the mAb (NEA9305) to the V3 loo[p of gp120, expressed on HIV-1 infected MT-4 cells at 0.73 uM; format: functional; conditions: Homo sapiens; in short: as §2
# [41] = system: MT4; assay: (§7) Compound was tested for binding of the mAb (NEA9305) to the V3 loo[p of gp120, expressed ion HIV-1 infected MT-4 cells at 3.7 uM; format: functional; conditions: Homo sapiens; in short: as §2
# [42] = system: CD4+ve Th; assay: Compound was tested for binding of the gp120 (strain IIIb)to the CD4+ T-cell lines at 92 uM; format: functional; in short: as §3
# [43] = system: MT4; assay: (§8) Compound was tested for binding of the mAb (NEA9305) to the V3 loo[p of gp120, expressed on HIV-1 infected MT-4 cells at 18 uM; format: functional; conditions: Homo sapiens; in short: as §2
# [44] = system: MT4; assay: as §5; format: functional, Homo sapiens; in short: as §2
# [45] = system: CD4+ve Th; assay: Compound was tested for binding of the gp120 (strain IIIb)to the CD4+ T-cell lines at 0.73 uM; format: functional; in short: as §3
# [46] = system: MT4; assay: as §6; format: functional, Homo sapiens; in short: as §2
# [47] = system: MT4; assay: as §7; format: functional, Homo sapiens; in short: as §2
# [48] = system: MT4; assay: as §8; format: functional, Homo sapiens; in short: as §2
# Sequence of C-X-C chemokine receptor type 4 (Homo sapiens) (P61073 whole entry, looked up): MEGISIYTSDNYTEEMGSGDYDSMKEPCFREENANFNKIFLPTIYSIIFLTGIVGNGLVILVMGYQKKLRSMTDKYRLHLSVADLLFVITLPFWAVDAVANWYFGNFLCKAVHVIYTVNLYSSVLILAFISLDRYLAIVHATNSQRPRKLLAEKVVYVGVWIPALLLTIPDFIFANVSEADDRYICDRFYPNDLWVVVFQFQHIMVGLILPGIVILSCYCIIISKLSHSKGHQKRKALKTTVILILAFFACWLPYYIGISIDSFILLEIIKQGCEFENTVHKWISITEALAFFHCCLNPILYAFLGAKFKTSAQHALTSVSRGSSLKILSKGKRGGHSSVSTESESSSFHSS
structure (smiles),measurement,setting,value
CC(C)CCCC(C)[C@H]1CC[C@H]2[C@@H]3CCC4C[C@@H](CCC=C(c5cc(Cl)c(OCc6ccc(C(=O)O)cc6)c(C(=O)O)c5)c5cc(Cl)c(OCc6ccc(C(=O)O)cc6)c(C(=O)O)c5)CC[C@]4(C)[C@H]3CC[C@]12C (stereo partly specified) [listing 1 of 2 here],Positive cells,[1],7.8%
same,inhibition,[1],94%
same,Positive cells,[2],99.2%
same,inhibition,[2],0%
same,Positive cells,[3],99.3%
same,Positive cells,[4],99.9%
same,inhibition,[4],0%
same,Positive cells,[5],99.8%
same,inhibition,[5],0%
same,Positive cells,[6],2.1%
same,inhibition,[6],100%
same,Positive cells,[7],99.8%
same,inhibition,[7],0%
same,Positive cells,[8],99.9%
same,inhibition,[8],0%
same,Positive cells,[9],99.8%
same,inhibition,[9],0%
same,Positive cells,[10],99.1%
same,inhibition,[10],4%
same,Positive cells,[11],1.4%
same,inhibition,[11],100%
same,Positive cells,[12],99.9%
same,Positive cells,[13],99.4%
same,inhibition,[13],0%
same,Positive cells,[14],1.2%
same,inhibition,[14],100%
same,Positive cells,[15],99.9%
same,inhibition,[15],0%
same,inhibition,[16],0%
same,Positive cells,[17],3.2%
same,inhibition,[17],99%
same,Positive cells,[18],99.1%
same,inhibition,[18],0%
same,Positive cells,[19],99.8%
same,inhibition,[20],0%
same,Positive cells,[21],1.2%
same,inhibition,[21],100%
same,inhibition,[22],0%
same,inhibition,[23],0%
CC(C)CCCC(C)[C@H]1CC[C@H]2[C@@H]3CCC4C[C@@H](CCC=C(c5cc(Cl)c(OCc6ccc(C(=O)[O-])cc6)c(C(=O)[O-])c5)c5cc(Cl)c(OCc6ccc(C(=O)[O-])cc6)c(C(=O)[O-])c5)CC[C@]4(C)[C@H]3CC[C@]12C.[Na+].[Na+].[Na+].[Na+] (stereo partly specified),Positive cells,[24],33.6%
same,Positive cells,[25],19.9%
same,inhibition at 3.2 µM,[25],82%
same,Positive cells,[26],60.9%
same,EC50,[27],22000 nM
same,EC50,[28]; cem-ss,800 nM
same,Positive cells,[29],26.9%
same,Positive cells,[30],66.6%
same,Cytotoxicity,[31],95 µM
same,Positive cells,[32],76.2%
same,inhibition at 0.65 µM,[32],22%
same,Positive cells,[33],7.8%
same,inhibition at 81 µM,[33],98%
same,Positive cells,[34],6.9%
same,inhibition at 16 µM,[34],99%
same,Cytotoxicity,[35],76 µM
same,EC50,[36]; mt4,1400 nM
CC(C)CCCC(C)[C@H]1CC[C@H]2[C@@H]3CCC4C[C@@H](CCC=C(c5cc(Cl)c(OCc6ccc(C(=O)O)cc6)c(C(=O)O)c5)c5cc(Cl)c(OCc6ccc(C(=O)O)cc6)c(C(=O)O)c5)CC[C@]4(C)[C@H]3CC[C@]12C (stereo partly specified) [listing 2 of 2 here],Positive cells,[37],8.3%
same,inhibition at 18 µM,[37],98%
same,inhibition at 92 µM,[38],76%
same,Positive cells,[39],25.3%
same,inhibition at 3.7 µM,[39],79%
same,inhibition at 0.73 µM,[40],3%
same,EC50,"[28]; Homo sapiens, CEM-SS",500 nM
same,inhibition at 3.7 µM,[41],16%
same,Positive cells,[42],6.8%
same,inhibition at 92 µM,[42],99%
same,inhibition at 18 µM,[43],58%
same,Positive cells,[44],23.8%
same,Cytotoxicity,[31],88 µM
same,Positive cells,[45],88.2%
same,inhibition at 0.73 µM,[45],9%
same,Positive cells,[46],65.9%
same,Positive cells,[47],58.4%
same,Positive cells,[48],34.4%
same,Cytotoxicity,[35],72 µM
same,EC50,"[36]; Homo sapiens, MT4",1700 nM
